Test results reported in ChEMBL document CHEMBL4138201, “Synthesis and biological evaluation of sulfur-containing shikonin oxime derivatives as potential antineoplastic agents” (Eur J Med Chem, 2018).

Key:
[1] = test system: MGC-803; assay: Cytotoxicity against human MGC803 cells after 48 hrs by MTT assay; type: functional, cell-based; conditions: MGC-803, 48 h
Outline: (§1)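 MTT colorimetric assay. Shikonin and 5-fluorouracil served as reference agents. IC₅₀ obtained by linear regression of each compound's concentration–response curve.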

[2] = test system: Bel-7402; assay: Cytotoxicity against human Bel7402 cells after 48 hrs by MTT assay; type: functional, cell-based; conditions: Bel-7402, 48 h; outline: as §1
[3] = Cytotoxicity against human HSF cells after 48 hrs by MTT assay; type: cell-based; outline: as §1
[4] = test system: HCT-15; assay: Cytotoxicity against human HCT15 cells after 48 hrs by MTT assay; type: functional, cell-based; conditions: HCT-15, 48 h; outline: as §1
[5] = test system: MCF7; assay: Cytotoxicity against human MCF7 cells after 48 hrs by MTT assay; type: functional, cell-based; conditions: MCF7, 48 h; outline: as §1

SMILES: COc1cccc(C(=O)SC(CC=C(C)C)c2cc(OC)c3c(c2OC)/C(=N/O)C=C/C3=N\O)c1 (stereo not given)
- IC50 [1]: 4.25 µM
- IC50 [2]: 5.54 µM
- IC50 [3]: > 50 µM
- IC50 [4]: 1.67 µM
- IC50 [5]: 35.2 µM

SMILES: CCCCCCCCCSC(CC=C(C)C)c1cc(OC)c2c(c1OC)/C(=N/O)C=C/C2=N\O (stereo not given)
- IC50 [1]: 9.86 µM
- IC50 [2]: 13.8 µM
- IC50 [3]: > 50 µM
- IC50 [4]: 4.09 µM
- IC50 [5]: 37.8 µM

SMILES: COc1cc(C(CC=C(C)C)SCC=C(C)C)c(OC)c2c1/C(=N/O)C=C/C2=N\O (stereo not given)
- IC50 [1]: 7.05 µM
- IC50 [2]: 12.6 µM
- IC50 [3]: > 50 µM
- IC50 [4]: 3.8 µM
- IC50 [5]: 33.7 µM

SMILES: COc1cc(C(CC=C(C)C)SC(C)=O)c(OC)c2c1/C(=N/O)C=C/C2=N\O (stereo not given)
- IC50 [1]: 2.49 µM
- IC50 [2]: 3.65 µM
- IC50 [3]: > 50 µM
- IC50 [4]: 1.22 µM
- IC50 [5]: 23.5 µM

SMILES: CCCCCCCCSC(CC=C(C)C)c1cc(OC)c2c(c1OC)/C(=N/O)C=C/C2=N\O (stereo not given)
- IC50 [1]: 2.29 µM
- IC50 [2]: 6.37 µM
- IC50 [3]: > 50 µM
- IC50 [4]: 1.25 µM
- IC50 [5]: 25.7 µM

SMILES: COc1cc(C(CC=C(C)C)SC(=O)c2ccc(C)cc2)c(OC)c2c1/C(=N/O)C=C/C2=N\O (stereo not given)
- IC50 [1]: 0.92 µM
- IC50 [2]: 0.72 µM
- IC50 [3]: > 50 µM
- IC50 [4]: 0.47 µM
- IC50 [5]: 15.8 µM

SMILES: COc1cc(C(=O)S[C@@H](CC=C(C)C)c2cc(OC)c3c(c2OC)/C(=N/O)C=C/C3=N\O)cc(OC)c1OC
- IC50 [1]: 0.97 µM
- IC50 [2]: 0.63 µM
- IC50 [3]: > 50 µM
- IC50 [4]: 0.34 µM
- IC50 [5]: 11.8 µM

SMILES: COc1cc([C@@H](CC=C(C)C)SCCC(C)C)c(OC)c2c1/C(=N/O)C=C/C2=N\O
- IC50 [1]: 5.87 µM
- IC50 [2]: 8.95 µM
- IC50 [3]: > 50 µM
- IC50 [4]: 1.94 µM
- IC50 [5]: 39.4 µM

SMILES: COc1cc(C(CC=C(C)C)SC(=O)c2ccco2)c(OC)c2c1/C(=N/O)C=C/C2=N\O (stereo not given)
- IC50 [1]: 5.01 µM
- IC50 [2]: 7.3 µM
- IC50 [3]: > 50 µM
- IC50 [4]: 1.98 µM
- IC50 [5]: 28.3 µM

SMILES: COc1cc(C(CC=C(C)C)SC(=O)c2cccs2)c(OC)c2c1/C(=N/O)C=C/C2=N\O (stereo not given)
- IC50 [1]: 2.75 µM
- IC50 [2]: 3.04 µM
- IC50 [3]: > 50 µM
- IC50 [4]: 1.36 µM
- IC50 [5]: 23.8 µM

SMILES: COc1cc([C@H](CC=C(C)C)SCCC(C)C)c(OC)c2c1/C(=N/O)C=C/C2=N\O
- IC50 [1]: 3.12 µM
- IC50 [2]: 4.85 µM
- IC50 [3]: > 50 µM
- IC50 [4]: 0.92 µM
- IC50 [5]: 26.3 µM

SMILES: COc1ccc(C(=O)S[C@H](CC=C(C)C)c2cc(OC)c3c(c2OC)/C(=N/O)C=C/C3=N\O)cc1OC
- IC50 [1]: 1.57 µM
- IC50 [2]: 1.16 µM
- IC50 [3]: > 50 µM
- IC50 [4]: 0.84 µM
- IC50 [5]: 19.5 µM

SMILES: COc1cc(C(CC=C(C)C)SC(=O)c2ccc(N)cc2)c(OC)c2c1/C(=N/O)C=C/C2=N\O (stereo not given)
- IC50 [1]: 2.45 µM
- IC50 [2]: 1.26 µM
- IC50 [3]: > 50 µM
- IC50 [4]: 1.68 µM
- IC50 [5]: 19.4 µM

SMILES: CCCCCCSC(CC=C(C)C)c1cc(OC)c2c(c1OC)/C(=N/O)C=C/C2=N\O (stereo not given)
- IC50 [1]: 6.73 µM
- IC50 [2]: 11.7 µM
- IC50 [3]: > 50 µM
- IC50 [4]: 3.46 µM
- IC50 [5]: 34.6 µM

SMILES: COc1cc(C(CC=C(C)C)SC(=O)C=C(C)C)c(OC)c2c1/C(=N/O)C=C/C2=N\O (stereo not given)
- IC50 [1]: 3.96 µM
- IC50 [2]: 4.53 µM
- IC50 [3]: > 50 µM
- IC50 [4]: 1.56 µM
- IC50 [5]: 29.9 µM

SMILES: O=c1[nH]cc(F)c(=O)[nH]1 [FLUOROURACIL]
- IC50 [1]: > 50 µM
- IC50 [2]: 20.9 µM
- IC50 [3]: > 50 µM
- IC50 [4]: 7.53 µM
- IC50 [5]: 29 µM

SMILES: COc1cc(C(CC=C(C)C)SC(=O)c2cccc(Cl)c2)c(OC)c2c1/C(=N/O)C=C/C2=N\O (stereo not given)
- IC50 [1]: 8.73 µM
- IC50 [2]: 12.1 µM
- IC50 [3]: > 50 µM
- IC50 [4]: 2.64 µM
- IC50 [5]: 42.9 µM

SMILES: COc1ccccc1C(=O)SC(CC=C(C)C)c1cc(OC)c2c(c1OC)/C(=N/O)C=C/C2=N\O (stereo not given)
- IC50 [1]: 1.37 µM
- IC50 [2]: 1.06 µM
- IC50 [3]: > 50 µM
- IC50 [4]: 0.89 µM
- IC50 [5]: 19.8 µM

SMILES: COc1cc([C@H](CC=C(C)C)SC(=O)c2ccccc2)c(OC)c2c1/C(=N/O)C=C/C2=N\O
- IC50 [1]: 1.26 µM
- IC50 [2]: 1.48 µM
- IC50 [3]: > 50 µM
- IC50 [4]: 0.59 µM
- IC50 [5]: 18.1 µM

SMILES: CCC(=O)SC(CC=C(C)C)c1cc(OC)c2c(c1OC)/C(=N/O)C=C/C2=N\O (stereo not given)
- IC50 [1]: 3.06 µM
- IC50 [2]: 2.73 µM
- IC50 [3]: > 50 µM
- IC50 [4]: 1.35 µM
- IC50 [5]: 26.1 µM

SMILES: COc1cc(C(CC=C(C)C)SC(=O)c2ccccc2F)c(OC)c2c1/C(=N/O)C=C/C2=N\O (stereo not given)
- IC50 [1]: 1.52 µM
- IC50 [2]: 1.34 µM
- IC50 [3]: > 50 µM
- IC50 [4]: 0.62 µM
- IC50 [5]: 23 µM

SMILES: COc1cc(C(CC=C(C)C)SC(=O)c2ccc(Cl)cc2)c(OC)c2c1/C(=N/O)C=C/C2=N\O (stereo not given)
- IC50 [1]: 1.45 µM
- IC50 [2]: 1.16 µM
- IC50 [3]: > 50 µM
- IC50 [4]: 0.82 µM
- IC50 [5]: 20.4 µM

SMILES: CCCCSC(CC=C(C)C)c1cc(OC)c2c(c1OC)/C(=N/O)C=C/C2=N\O (stereo not given)
- IC50 [1]: 9.32 µM
- IC50 [2]: 12.6 µM
- IC50 [3]: > 50 µM
- IC50 [4]: 4.37 µM
- IC50 [5]: 36 µM

SMILES: CCSC(CC=C(C)C)c1cc(OC)c2c(c1OC)/C(=N/O)C=C/C2=N\O (stereo not given)
- IC50 [1]: 12.5 µM
- IC50 [2]: 20.1 µM
- IC50 [3]: > 50 µM
- IC50 [4]: 7.15 µM
- IC50 [5]: 44.2 µM

SMILES: CC(C)=CC[C@@H](O)C1=CC(=O)c2c(O)ccc(O)c2C1=O [SHIKONIN]
- IC50 [1]: 1.51 µM
- IC50 [2]: 1.24 µM
- IC50 [3]: 1.25 µM
- IC50 [4]: 0.86 µM
- IC50 [5]: 2.4 µM

SMILES: COc1cc(C(=O)S[C@H](CC=C(C)C)c2cc(OC)c3c(c2OC)/C(=N/O)C=C/C3=N\O)cc(OC)c1OC
- IC50 [1]: 1.18 µM
- IC50 [2]: 0.97 µM
- IC50 [3]: > 50 µM
- IC50 [4]: 0.57 µM
- IC50 [5]: 12.8 µM

SMILES: CCCCCC(=O)SC(CC=C(C)C)c1cc(OC)c2c(c1OC)/C(=N/O)C=C/C2=N\O (stereo not given)
- IC50 [1]: 16.9 µM
- IC50 [2]: 22.4 µM
- IC50 [3]: > 50 µM
- IC50 [4]: 7.21 µM
- IC50 [5]: 45.7 µM

SMILES: COc1cc(C(CC=C(C)C)SC(=O)c2ccc(C(F)(F)F)cc2)c(OC)c2c1/C(=N/O)C=C/C2=N\O (stereo not given)
- IC50 [1]: 5.97 µM
- IC50 [2]: 7.12 µM
- IC50 [3]: > 50 µM
- IC50 [4]: 2.75 µM
- IC50 [5]: 30.5 µM

SMILES: CCCCCCCSC(CC=C(C)C)c1cc(OC)c2c(c1OC)/C(=N/O)C=C/C2=N\O (stereo not given)
- IC50 [1]: 5.51 µM
- IC50 [2]: 8.15 µM
- IC50 [3]: > 50 µM
- IC50 [4]: 1.97 µM
- IC50 [5]: 30.6 µM

SMILES: COc1cc(C(CC=C(C)C)SC(=O)c2cccnc2)c(OC)c2c1/C(=N/O)C=C/C2=N\O (stereo not given)
- IC50 [1]: 7.56 µM
- IC50 [2]: 10.2 µM
- IC50 [3]: > 50 µM
- IC50 [4]: 3.45 µM
- IC50 [5]: 37.5 µM

SMILES: COc1cc(C(CC=C(C)C)SC/C=C(\C)CC/C=C(\C)CCC=C(C)C)c(OC)c2c1/C(=N/O)C=C/C2=N\O (stereo not given)
- IC50 [1]: 9.98 µM
- IC50 [2]: 14.7 µM
- IC50 [3]: > 50 µM
- IC50 [4]: 5.96 µM
- IC50 [5]: 37.4 µM

SMILES: CCCCCCCCCCCCSC(CC=C(C)C)c1cc(OC)c2c(c1OC)/C(=N/O)C=C/C2=N\O (stereo not given)
- IC50 [1]: 31.6 µM
- IC50 [2]: 34.3 µM
- IC50 [3]: > 50 µM
- IC50 [4]: 14.7 µM
- IC50 [5]: > 50 µM

SMILES: COc1cc(C(CC=C(C)C)SC(=O)c2ccc(NC(=O)OC(C)(C)C)cc2)c(OC)c2c1/C(=N/O)C=C/C2=N\O (stereo not given)
- IC50 [1]: 6.56 µM
- IC50 [2]: 9.17 µM
- IC50 [3]: > 50 µM
- IC50 [4]: 3.39 µM
- IC50 [5]: 32.4 µM

SMILES: COc1cc([C@@H](CC=C(C)C)SC(=O)c2ccccc2)c(OC)c2c1/C(=N/O)C=C/C2=N\O
- IC50 [1]: 2.67 µM
- IC50 [2]: 2.97 µM
- IC50 [3]: > 50 µM
- IC50 [4]: 1.06 µM
- IC50 [5]: 25.5 µM
